Results taken from paper PMC6364161 (Journal of Veterinary Research, 2018).
Each block holds one compound with its values, some of them ahead of it.

Tests used:
BALB/3T3 cells [1] = assay: MTT reduction assay, BALB/3T3 cells; format: cell-based, Mouse; conditions: for cell viability at low doses / cell viability: MTT; for cell viability at low doses: BALB/3T3, 100 and 200 μM; for cell viability: BALB/3T3, 100 to 1,400 μM, 24 h, compared to control
Method in brief: (§1)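 Cells were plated at 2 × 10^5 cells/mL and cultured 24 h: BALB/3T3 in DMEM with 10% heat-inactivated calf serum, HepG2 in EMEM with 10% heat-inactivated FBS. Medium was then replaced with test compound at 100–1,400 μM, diluted from a 10 mM PBS stock, for 24 h. MTT reduction was read spectrophotometrically as viability relative to untreated control (100%), and IC50 was taken from the dose-response curve. Six independent experiments, triplicate wells.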

HepG2 cells [2] = assay: MTT reduction assay, HepG2 cells; format: cell-based, human; conditions: for cell viability at low doses / cell viability: MTT; for cell viability at low doses: HepG2, 100 and 200 μM; for cell viability: HepG2, 100 to 1,400 μM, 24 h, compared to control; for IC50: MTT assay, HepG2, 24 h incubation
Method in brief: as §1

BALB/3T3 cells [3] = assay: LDH release assay, BALB/3T3 cells; format: cell-based, Mouse; conditions: for LDH leakage (membrane integrity): LDH release, BALB/3T3, 100 to 1,400 μM, 24 h; for IC50: LDH leakage assay, BALB/3T3, 24 h incubation
Method in brief: (§2)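 Test compounds (10 mM stock in PBS) were diluted in complete medium: DMEM plus 10% heat-inactivated calf serum for BALB/3T3 cells, EMEM plus 10% heat-inactivated FBS for HepG2 cells. Cells were seeded at 2 × 10^5 cells/mL, grown 24 h, then exposed to 100–1,400 μM for 24 h at 37 °C, 5% CO2. Released LDH was taken as a percentage of total LDH absorbance, and IC50 was read from the dose-response curve. Six independent experiments, three wells each.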

HepG2 cells [4] = assay: LDH release assay, HepG2 cells; format: cell-based, human; conditions: for LDH leakage (membrane integrity): LDH release, HepG2, 100 to 1,400 μM, 24 h; for IC50: LDH leakage assay, HepG2, 24 h incubation
Method in brief: as §2

BALB/3T3 cells [5] = assay: Neutral red uptake assay, BALB/3T3 cells; format: cell-based, Mouse; conditions: NRU; for cell viability at low doses: BALB/3T3, 100, 200, and 400 μM; for cell viability: BALB/3T3, 100 to 1,400 μM, 24 h
Method in brief: (§3)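 Neutral red uptake, a measure of lysosomal activity. BALB/3T3 cells were grown in DMEM with 10% heat-inactivated calf serum and HepG2 cells in EMEM with 10% heat-inactivated FBS, both seeded at 2 × 10^5 cells/mL for 24 h. Cells were then exposed for 24 h to test compound at 100–1,400 μM, diluted in medium from a 10 mM PBS stock. Viability was measured spectrophotometrically against control cells, and IC50 was read from the dose-response curve. Six independent experiments, three wells per treatment.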

HepG2 cells [6] = assay: Neutral red uptake assay, HepG2 cells; format: cell-based, human; conditions: for cell viability at low doses / cell viability: NRU; for cell viability at low doses: HepG2, 100, 200, and 400 μM; for cell viability: HepG2, 100 to 1,400 μM, 24 h
Method in brief: as §3

HK-2 cells = conditions: MTT assay, 480 μM; cited from earlier work

Structure (SMILES): O.O.O.O.O.O.[Cl-].[Cl-].[Cl-].[Fe+3] [Iron chloride, FeCl3 × 6H2O]
cell viability at low doses (BALB/3T3 cells [1]): increased | cell viability (BALB/3T3 cells [1]): significantly decreased in a concentration-dependent manner | cell viability at low doses (HepG2 cells [2]): increased | cell viability (HepG2 cells [2]): significantly decreased in a concentration-dependent manner | LDH leakage (membrane integrity) (BALB/3T3 cells [3]): increasingly significant LDH leakage | LDH leakage (membrane integrity) (HepG2 cells [4]): increasingly significant LDH leakage | cell viability at low doses (BALB/3T3 cells [5]): increased | cell viability (BALB/3T3 cells [5]): significantly decreased in a concentration-dependent manner | cell viability at low doses (HepG2 cells [6]): increased | cell viability (HepG2 cells [6]): significantly decreased in a concentration-dependent manner

IC50 (HepG2 cells [2]): 1300 µM | IC50 (HepG2 cells [4]): 900 µM | IC50 (HepG2 cells [6]; NRU assay, HepG2, 24 h incubation): 1.2 mM
Structure (SMILES): [Cl-].[Cl-].[Cl-].[Fe+3] [Iron chloride, FeCl3 × 6H2O]
IC50 (BALB/3T3 cells [3]): 550 µM

Structure (SMILES): CC(=O)[O-].CC(=O)[O-].[Ni+2] [Ni (II) acetate]
cell viability (HK-2 cells): less than 50%

Structure (SMILES): [Cl][Ni][Cl] [Nickel chloride, NiCl2]
IC50 (BALB/3T3 cells [1]; MTT assay, BALB/3T3, 24 h incubation): 700 µM | cell viability at low doses (BALB/3T3 cells [1]): increased | cell viability (BALB/3T3 cells [1]): significantly decreased in a concentration-dependent manner | IC50 (HepG2 cells [2]): 400 µM | cell viability at low doses (HepG2 cells [2]): increased | cell viability (HepG2 cells [2]): significantly decreased in a concentration-dependent manner | IC50 (BALB/3T3 cells [3]): 300 µM | LDH leakage (membrane integrity) (BALB/3T3 cells [3]): increasingly significant LDH leakage | IC50 (HepG2 cells [4]): 800 µM | LDH leakage (membrane integrity) (HepG2 cells [4]): increasingly significant LDH leakage | cell viability at low doses (BALB/3T3 cells [5]): increased | cell viability (BALB/3T3 cells [5]): significantly decreased in a concentration-dependent manner | cell viability at low doses (HepG2 cells [6]): increased | cell viability (HepG2 cells [6]): significantly decreased in a concentration-dependent manner
